Measured values gathered from unrelated publications.
Compare with care: the assays were run in different laboratories.

SMILES	test	test system	setting	measurement	value
O=C1NC2(CCC2)C(=O)N1c1ccc(F)c(C(F)(F)F)c1	metabolic stability	mouse, liver microsomes	–	microsomal CLint	42 µL/min/mg
Cl.Cn1c(=O)n(CCCCN2CCC3(CC2)OCc2ccccc23)c2ccccc21	–	male Sprague-Dawley rat, plasma	intravenous, 5 mg/kg	Vd	8.4 L/kg
Cc1[nH]c(C)c(S(=O)(=O)Nc2ccc(S(F)(F)(F)(F)F)c(Cl)c2)c1C(=O)N1CCC(F)(F)C1	metabolic stability	mouse, liver microsomes	–	microsomal CLint	25.4 µL/min/mg
C/C=C1/CN2CC[C@@]34c5cc(O)ccc5N(C)[C@]35OC[C@@]4(C(=O)OC)[C@H]1C[C@H]25	–	male Sprague-Dawley rat, plasma	intravenous, 1 mg/kg	Vd	10.2 L/kg
CC[C@H](C)CCCCC(=O)N[C@@H](CCN)C(=O)N[C@H](C(=O)N[C@@H](CCN)C(=O)N[C@H]1CCNC(=O)[C@H]([C@@H](C)O)NC(=O)[C@H](CCN)NC(=O)[C@H](CCN)NC(=O)[C@H](CC(C)C)NC(=O)[C@@H](CC(C)C)NC(=O)[C@H](CCN)NC1=O)[C@@H](C)O	–	male Sprague-Dawley rat, plasma	intravenous, 5 mg/kg	Vd	0.736 L/kg
CC1(CC(F)(F)F)NC(=O)N(c2ccc(F)c(C(F)(F)F)c2)C1=O (stereo not drawn)	metabolic stability	mouse, liver microsomes	–	microsomal CLint	< 7 µL/min/mg
Cc1[nH]c(C)c(S(=O)(=O)Nc2ccc(S(=O)(=O)F)c(Cl)c2)c1C(=O)N1CCC(F)(F)C1	metabolic stability	mouse, liver microsomes	–	microsomal CLint	21.8 µL/min/mg
CC(C)CC(=O)OC[C@H]1O[C@@](C#N)(c2ccc3c(N)ncnn23)[C@H](O)[C@@H]1O	metabolic stability	mouse, hepatocytes	5 µM	hepatocyte CLint	> 318 µL/min/10⁶ cells
NCCOCC(=O)N1CCCC(C(=O)NCc2nc(-c3ccc(-c4ccc(F)cc4)cc3)cs2)C1 (stereo not drawn)	–	rat, plasma	intravenous, 1 mg/kg	Vd	26 L/kg
